Rows were chosen to be rich in hits. Some 4.8% of all compounds tested hit in one or more screens of this group.
NLRP3 yeast inh = blocks the NALP3 inflammasome reconstituted in yeast; Yeast reconstituted NLRP3/ASC/caspase-1, beta-gal luminescence, 24 h; inhibition, % at 10 µM; actives 0.39% (n = 330,000);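 active = inhibition of 50% or more; inactive = inhibition below 50%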;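 note: plate controls were induced DMSO wells for no effect and uninduced yeast grown without galactose for full effect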
Calb FLC = C. albicans growth modulation with fluconazole | C. albicans CaCi-2 + fluconazole, Alamar Blue growth, 48 h | growth inhibition, % (no concentration beside the values) | actives 0.57% (n = 300,000) | AID 1979;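 active = growth inhibition above about 58% in most replicates, limit read from the data, passing the limit was not always enough; inconclusive = exactly half the replicates above a set limit; inactive = most replicates below a set limit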;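 note: all wells also contain fluconazole at 8 µg/ml as a sub-toxic cotreatment; 0% = median of DMSO wells and 100% = median of geldanamycin control wells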
UCH37 inh = inhibitors of human deubiquitinating enzyme UCH37; actives 0.33% (n = 330,000); purified proteasome/UCH37, Ub-AMC cleavage fluorescence; Q9Y5K5; AID 588478; inhibition, % (test concentration not listed);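 active = mean inhibition over replicate wells above about 20%, limit read from the data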;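 note: 0% = compound-free wells with enzyme and 100% = wells lacking proteasome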
Target sequence (Q9Y5K5 whole entry, looked up): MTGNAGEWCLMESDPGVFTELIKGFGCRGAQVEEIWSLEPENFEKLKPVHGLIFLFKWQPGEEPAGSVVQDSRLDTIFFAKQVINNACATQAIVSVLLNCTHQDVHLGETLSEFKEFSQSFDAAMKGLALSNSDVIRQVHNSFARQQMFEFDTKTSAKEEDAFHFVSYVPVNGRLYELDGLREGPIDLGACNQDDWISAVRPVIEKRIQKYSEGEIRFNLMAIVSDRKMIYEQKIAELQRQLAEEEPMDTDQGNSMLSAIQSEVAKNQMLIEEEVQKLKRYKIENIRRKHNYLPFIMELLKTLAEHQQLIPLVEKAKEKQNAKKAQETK
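Material: human UCH37 enzyme supplied as purified proteasome complex / Amount: 0.15 nM proteasome as dispensed / Buffer or medium: pH 7.4 Tris-HCl (50 mM) with ovalbumin, ATP-MgCl2, DTT / Times: preincubation 30 min, reaction 25 min, room temperature / Technique: AMC fluorescence from Ub-AMC cleavage, excitation 355 nm, emission 460 nm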
ALR inh = blocks human ALR sulfhydryl oxidase activity; P55789; purified ALR, DTT oxidation, H2O2 HRP-luminol luminescence; inhibition, % (concentration not given with the values); actives 3.8% (n = 290,000); AID 485317;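 active = mean replicate inhibition above about 79%, with every replicate also reaching it, limit read from the data; inconclusive = only one of the two criteria met; inactive = mean below limit and not every replicate reaching it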
Target sequence (P55789 whole entry, looked up): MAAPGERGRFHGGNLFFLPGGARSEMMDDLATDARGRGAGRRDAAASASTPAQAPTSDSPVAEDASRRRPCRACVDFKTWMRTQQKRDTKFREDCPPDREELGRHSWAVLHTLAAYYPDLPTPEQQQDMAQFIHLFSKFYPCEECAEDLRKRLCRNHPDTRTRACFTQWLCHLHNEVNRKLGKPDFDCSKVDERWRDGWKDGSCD
ATG4B inhibitor = blocks human ATG4B protease cleavage of LC3 substrate; Q9Y4P1; ATG4B cleavage of LC3-PLA2, NBD-HPC fluorescence, 1 h; inhibition, % at 8.33 µM; actives 0.51% (n = 340,000); AID 504462; in the data active = inhibition above about 40%
NALP1 yeast inh = inhibitors of NALP1 inflammasome in yeast. S. cerevisiae NALP1/ASC/caspase-1 growth, X-gal OD620, 72 h. inhibition, % at 10 µM. actives 0.61% (n = 280,000); in the data active = inhibition mostly above about 24%, no sharp cut-off; inactive = mostly below about 32%
UCH37 reconfirm = confirmation of human UCH37 deubiquitinating enzyme inhibitors; AID 624100; inhibition, % at 20 µM; Proteasome-bound UCH37, Ub-AMC cleavage fluorescence; shares compounds with UCH37 inh; actives 27% (n = 480);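 active = average inhibition over replicates above about 50%, so the earlier screening hit is confirmed, limit read from the data; inactive = the rest, counted as false positives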;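 note: based on cleavage rate fitted by regression over a 30 min kinetic read; 0% = proteasome plus Ub-AMC and 100% = Ub-AMC without proteasome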
* hit, by the source's call.

For O=S(=O)(O)c1cc(O)c(N=Nc2ccc(O)cc2O)c2ccccc12 the results were UCH37 inh 30.7*, ATG4B inhibitor 24.2 and UCH37 reconfirm 50.8*.
CC(C)n1cc(/C=C/c2cc[n+](C)cc2)c2ccccc21 was read as NLRP3 yeast inh 26.1, Calb FLC 87.1*, UCH37 inh 27.7*, ATG4B inhibitor -9.5, NALP1 yeast inh 15.7 and UCH37 reconfirm 19.4.
For NC(=O)CC(NC(=O)Cc1ccc(Br)cc1)c1ccc(NCCOc2ccccc2)c([N+](=O)[O-])c1 (configuration not stated) the results were NLRP3 yeast inh -1.3, Calb FLC -17.7, UCH37 inh 35.5*, ALR inh -1.8, ATG4B inhibitor 3.1 and UCH37 reconfirm 15.3.
N#C/C(=C/c1ccc(N2CCOCC2)o1)C(=O)NC1CCCCC1 was read as NLRP3 yeast inh 26.2, Calb FLC 46.8, UCH37 inh 26.6*, ALR inh 63.0, ATG4B inhibitor -3.8, NALP1 yeast inh 1.5 and UCH37 reconfirm 19.3.
CCOC(=O)c1c(=O)n(O)c2ccc(C)cc2[n+]1[O-] was read as NLRP3 yeast inh 8.4, Calb FLC -0.7, UCH37 inh 39.4*, ALR inh -17.3, ATG4B inhibitor 1.3, NALP1 yeast inh -7.0 and UCH37 reconfirm 13.0.
Screening CC(=NN=C(N)N)c1cc(Cl)ccc1Cl returned UCH37 inh 1.5.
For CN1CCN(C(c2ccc(Cl)cc2)c2cc(Cl)c3cccnc3c2O)CC1 (configuration not stated) the results were NLRP3 yeast inh 40.1, Calb FLC -5.5, ALR inh -2.4, ATG4B inhibitor 1.4 and NALP1 yeast inh 14.3.
`CCCCCCCCCCCCCCCCn1cc[n+](CC(C)=O)c1` gave UCH37 inh 84.5*, ATG4B inhibitor 32.1, NALP1 yeast inh 77.9* and UCH37 reconfirm 96.3*.
Screening CCCCC1S/C(=N/N=Cc2cccs2)NC1=O (configuration not stated) returned UCH37 inh 8.5.
`CC(C)(C)OC(=O)NCc1ccc(CNC(=O)c2[nH]cnc2C(=O)NC2CCN(C(=O)OC(C)(C)C)CC2)cc1` gave NLRP3 yeast inh 3.2, UCH37 inh 39.4*, ALR inh -11.7, ATG4B inhibitor -13.9 and UCH37 reconfirm -15.6.
For Cn1cccc1C=NN1CCN(c2ccccn2)CC1 the results were UCH37 inh 5.9.
For CCOC(=O)C1=C(C)OC2(O)c3ccccc3C(=O)C12O (configuration not stated) the results were NLRP3 yeast inh 2.2, Calb FLC -3.7, UCH37 inh 79.3*, ALR inh 25.6, ATG4B inhibitor -5.0, NALP1 yeast inh 11.5 and UCH37 reconfirm 71.9*.
COc1ccc(N2CCN(C(=O)NCc3ccc(OC)c(Cl)c3)CC2)cc1 was read as NLRP3 yeast inh -4.7, Calb FLC -7.5, UCH37 inh 6.4, ALR inh -57.8, ATG4B inhibitor -7.8 and NALP1 yeast inh -13.7.
Screening COCC(=O)Nc1nc2n(n1)C(c1ccc(Cl)cc1)CC(c1ccc(OC)cc1)N2 (configuration not stated) returned NLRP3 yeast inh 4.8, Calb FLC -4.3, UCH37 inh -39.3, ALR inh 0.6, ATG4B inhibitor -4.8 and NALP1 yeast inh 8.2.
`CCc1ccccc1NC(=O)c1cccc(NC(=O)/C=C/c2ccco2)c1` gave NLRP3 yeast inh 11.1, Calb FLC -2.5, UCH37 inh 5.5, ALR inh -2.6, ATG4B inhibitor 30.4 and NALP1 yeast inh 20.6.
`O=C(NN=C1CC2CC=CC12)c1ccc(O)cc1` (configuration not stated) gave UCH37 inh 1.1.
Screening O=C(NCCC1=CCCCC1)C1COc2ccccc2O1 (configuration not stated) returned NLRP3 yeast inh 27.5, UCH37 inh 46.7*, ALR inh -3.9, ATG4B inhibitor -9.4, NALP1 yeast inh -4.4 and UCH37 reconfirm 67.4*.
For Cc1oc2c(c1C(=O)O)C(=O)c1ccccc1C2=O the results were NLRP3 yeast inh 3.1, Calb FLC 10.1, UCH37 inh 49.0*, ATG4B inhibitor -8.1, NALP1 yeast inh 6.4 and UCH37 reconfirm 45.9.
For O=C1/C(=N\S(=O)(=O)c2cccs2)C([n+]2ccccc2)=C([O-])c2ccccc21 the results were NLRP3 yeast inh 10.3, Calb FLC 1.2, UCH37 inh 50.6*, ALR inh -23.6, ATG4B inhibitor -1.8 and UCH37 reconfirm 39.6.
For Nc1ccc(Cc2nc3cc4ccccc4cc3[nH]2)cc1 the results were NLRP3 yeast inh 14.0, Calb FLC -10.2, UCH37 inh 2.7, ALR inh -5.7, ATG4B inhibitor 3.5 and NALP1 yeast inh -14.5.
For CCc1nc(SCC(=O)c2cccc([N+](=O)[O-])c2)n[nH]1 the results were NLRP3 yeast inh -0.8, Calb FLC 15.3, UCH37 inh 5.2, ALR inh 27.8, ATG4B inhibitor -3.7 and NALP1 yeast inh 19.5.
For CC(=O)Nc1ccc(NC(=O)Cc2ccc(-c3ccccc3)cc2)cc1 the results were NLRP3 yeast inh 24.6, Calb FLC 3.0, UCH37 inh 2.9, ALR inh -8.7, ATG4B inhibitor -4.9 and NALP1 yeast inh 1.3.
`CCNc1nc(OC)nc(Oc2ccc(=O)n(-c3ccccc3)n2)n1` gave NLRP3 yeast inh -0.9, Calb FLC -3.1, UCH37 inh 4.0, ALR inh 2.1, ATG4B inhibitor -3.1 and NALP1 yeast inh 9.1.
O=C(NNc1cc(N2CCOCC2)nc(N2CCOCC2)n1)c1ccc([N+](=O)[O-])cc1 was read as NLRP3 yeast inh 12.5, Calb FLC inconclusive, UCH37 inh 26.3*, ATG4B inhibitor 6.8, NALP1 yeast inh -5.0 and UCH37 reconfirm 18.3.
For O=C1Cc2ccccc2C(=O)N1CCc1ccccc1 the results were NLRP3 yeast inh 20.3, Calb FLC -2.4, UCH37 inh 61.8*, ATG4B inhibitor 25.9, NALP1 yeast inh 28.7 and UCH37 reconfirm 9.5.
Screening NC(=S)NN=C1CCOc2ccc(Cl)cc21 returned UCH37 inh 9.9.
For COc1ccc(Nc2nc(N)c([N+](=O)[O-])c(N3CCOCC3)n2)cc1 the results were NLRP3 yeast inh 22.6, Calb FLC 1.3, UCH37 inh 11.1, ALR inh 1.5, ATG4B inhibitor -0.1 and NALP1 yeast inh -9.1.
`Cc1ccc(S(=O)(=O)N2CCN(S(=O)(=O)N3CCOCC3)CC2)cc1C` gave NLRP3 yeast inh 16.0, Calb FLC -23.5, UCH37 inh 0.5, ALR inh -0.6, ATG4B inhibitor -5.2 and NALP1 yeast inh 7.6.
Screening Cc1ccc(C(=O)ONc2ccc(N=NC(=O)c3ccccc3O)cc2)cc1 returned NLRP3 yeast inh 7.6, Calb FLC -33.4, UCH37 inh 26.6*, ALR inh 14.3, ATG4B inhibitor 7.9, NALP1 yeast inh 42.5* and UCH37 reconfirm 30.6.
Screening S=C(Nc1ccc(Nc2ccccc2)cc1)Nc1ccccn1 returned NLRP3 yeast inh 23.5, Calb FLC -4.2, UCH37 inh 46.1*, ALR inh 74.5, ATG4B inhibitor 18.8, NALP1 yeast inh 13.7 and UCH37 reconfirm -4.1.
Screening N#C/C(=C\c1ccc(N2CCOCC2)o1)C(=O)Nc1ccc(O)cc1 returned NLRP3 yeast inh 3.6, Calb FLC 38.6, UCH37 inh 28.6*, ALR inh 99.0*, ATG4B inhibitor -10.0, NALP1 yeast inh 3.0 and UCH37 reconfirm 25.4.
